Experimental data taken from ChEMBL document CHEMBL1144560, “Synthesis of benzofuran scaffold-based potential PTP-1B inhibitors” (Bioorg Med Chem, 2007).
Calls of active or inactive are those of the source. No cut-off for these calls is given here.

Key:
[1] = target: T1, Tyrosine-protein phosphatase non-receptor type 1 (Homo sapiens) (UniProt P18031); experiment: (§1) Inhibition of PTP1B at 100 uM
T1 sequence (whole entry): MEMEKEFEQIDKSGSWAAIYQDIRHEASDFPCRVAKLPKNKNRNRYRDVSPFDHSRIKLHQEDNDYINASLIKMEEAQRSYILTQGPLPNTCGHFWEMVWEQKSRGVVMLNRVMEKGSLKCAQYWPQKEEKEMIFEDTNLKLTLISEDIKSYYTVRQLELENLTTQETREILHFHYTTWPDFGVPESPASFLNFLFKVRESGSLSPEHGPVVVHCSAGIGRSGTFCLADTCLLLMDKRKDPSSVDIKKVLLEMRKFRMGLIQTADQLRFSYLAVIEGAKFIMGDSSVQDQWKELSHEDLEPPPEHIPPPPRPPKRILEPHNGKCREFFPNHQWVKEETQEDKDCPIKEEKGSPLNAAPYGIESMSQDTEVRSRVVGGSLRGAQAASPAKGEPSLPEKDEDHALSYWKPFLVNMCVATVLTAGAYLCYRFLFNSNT
Summary of the method: (§2)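 Compound at 100 µM preincubated 10 min with PTP-1B, then 10 mM pNPP in 50 mM HEPES pH 7.0 with 1 mM DTT and 2 mM EDTA for 30 min at 37 °C. Stopped with 0.1 N NaOH. p-Nitrophenolate read at 410 nm (ε 1.78×10^4 M⁻¹cm⁻¹) to give residual activity. Mean of three independent experiments.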

[2] = target: T2, Tyrosine-protein phosphatase non-receptor type 1 (Homo sapiens, UniProt P18031); experiment: Inhibition of PTP1B
T2 sequence (P18031 whole entry): T1 sequence (whole entry)
Summary of the method: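 No detergent present. Compounds at 10, 25, 50, 75 and 100 µM preincubated 10 min with PTP-1B, then 10 mM pNPP in 50 mM HEPES pH 7.0, 1 mM DTT, 2 mM EDTA, 30 min at 37 °C. NaOH stop. A410 converted to p-nitrophenolate (ε 1.78×10^4 M⁻¹cm⁻¹). IC50 and Ki derived.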

[3] = target: T2, Tyrosine-protein phosphatase non-receptor type 1; experiment: Inhibition of PTP1B in presence of 0.01% Triton X-100
Summary of the method: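 0.01% Triton X-100 included during the 10-min preincubation of compound (10–100 µM) with PTP-1B. Then 10 mM pNPP in 50 mM HEPES pH 7.0, 1 mM DTT, 2 mM EDTA, 30 min at 37 °C, NaOH stop. Read at 410 nm (ε 1.78×10^4 M⁻¹cm⁻¹). IC50 and Ki derived.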

[4] = target: Tyrosine-protein phosphatase non-receptor type 1 (Homo sapiens) (UniProt P18031); experiment: as §1; summary of the method: as §2; remark: listed apart in the source

Molecule: CC(=O)c1ccc2occc2c1O
- inhibition [1]: 21.6%

Molecule: COC(=O)c1ccc2oc(-c3coc4ccc(C(=O)OC)c(O)c34)cc2c1O
- inhibition [1]: 55.5%

Molecule: COc1ccc(/C(O)=C/C(=O)c2cc3ccoc3cc2O)cc1OC
- inhibition [1]: 32.4%

Molecule: CC(=O)c1c(O)ccc2cc(-c3coc4c(C(C)=O)c(O)ccc34)oc12
- inhibition [1]: 72%
- IC50 [2]: 75 µM
- Ki [2]: 64 µM
- IC50 [3]: 56.3 µM
- Ki [3]: 54 µM

Molecule: SODIUM ORTHOVANAD
- inhibition [4]: 56%

Molecule: COc1ccc(-c2cc(=O)c3cc4ccoc4cc3o2)cc1OC
- inhibition [1]: 24.3%

Molecule: COc1ccc(/C(O)=C/C(=O)c2ccc3occc3c2OC)cc1
- Activity [1]: inactive

Molecule: COc1cc2occc2cc1C(=O)/C=C(\O)c1ccccc1
- inhibition [1]: 41.5%

Molecule: CC(=O)c1cc2oc(-c3coc4cc(C(C)=O)c(O)cc34)cc2cc1O
- inhibition [1]: 36.2%

Molecule: O=C(/C=C(\O)c1ccccc1)c1ccc2occc2c1O
- inhibition [1]: 40.5%

Molecule: COc1ccc(-c2cc(=O)c3cc4ccoc4cc3o2)cc1
- inhibition [1]: 75.6%
- IC50 [2]: 72.5 µM
- Ki [2]: 30 µM
- IC50 [3]: 68.8 µM
- Ki [3]: 36 µM

Molecule: O=c1cc(-c2ccccc2)oc2cc3occc3cc12
- inhibition [1]: 67.5%
- IC50 [2]: 94 µM
- Ki [2]: 57 µM
- IC50 [3]: 61.3 µM
- Ki [3]: 45 µM

Molecule: COc1ccc(-c2cc(=O)c3ccc4occc4c3o2)cc1
- inhibition [1]: 22%

Molecule: CC(=O)c1ccc2oc(-c3coc4ccc(C(C)=O)c(O)c34)cc2c1O
- inhibition [1]: 67.4%
- IC50 [2]: 87 µM
- Ki [2]: 35 µM
- IC50 [3]: 58.8 µM
- Ki [3]: 27.5 µM

Molecule: O=c1cc(-c2ccc(CO)c(CO)c2)oc2cc3occc3cc12
- inhibition [1]: 8.1%

Molecule: COc1ccc(/C(O)=C/C(=O)c2cc3ccoc3cc2O)cc1
- inhibition [1]: 40.5%

Molecule: COc1ccc2cc(-c3coc4c(C(C)=O)c(OC)ccc34)oc2c1C(C)=O
- inhibition [1]: 54.6%

Molecule: COc1ccc(/C(O)=C/C(=O)c2ccc3occc3c2O)cc1
- inhibition [1]: 24.3%

Molecule: CC(=O)c1cc2ccoc2cc1O
- inhibition [1]: 19%

Molecule: COc1c(C(=O)/C=C(\O)c2ccc(CO)c(CO)c2)ccc2occc12
- inhibition [1]: 42.8%

Molecule: COc1cccc(/C(O)=C/C(=O)c2cc3ccoc3cc2O)c1
- Activity [1]: inactive

Molecule: CC(=O)c1cc2cc(-c3coc4cc(O)c(C(C)=O)cc34)oc2cc1O
- inhibition [1]: 74.9%
- IC50 [2]: 80 µM
- Ki [2]: 37 µM
- IC50 [3]: 91.3 µM
- Ki [3]: 61 µM

Molecule: O=C(/C=C(\O)c1ccc(CO)c(CO)c1)c1cc2ccoc2cc1O
- inhibition [1]: 56.7%

Molecule: COc1c(C(=O)/C=C(\O)c2ccccc2Cl)ccc2occc12
- inhibition [1]: 27%

Molecule: O=c1cc(-c2ccccc2)oc2c1ccc1occc12
- inhibition [1]: 21%

Molecule: O=C(/C=C(\O)c1ccccc1)c1cc2ccoc2cc1O
- inhibition [1]: 24.3%

Molecule: COc1cccc(-c2cc(=O)c3cc4ccoc4cc3o2)c1
- Activity [1]: inactive
